Screening data from PubChem.
A selection: hits, their analogues and other compounds. The true share with any hit is near 4.4%.
EBI2 antag – blocks human EBI2 receptor beta-arrestin signaling; P32249; EBI2 beta-arrestin recruitment, luminescence, 7a,25-OHC stimulated; inhibition, % at 5 µM; hit rate 0.81% among 360,000; AID 651636; in the data active = inhibition above about 38%;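 also: enzyme fragment complementation signal reports receptor beta-arrestin coupling in cells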
SENP1 FRET inh – SENP1 (human) catalytic domain inhibition. AID 624204. recombinant SENP1 catalytic domain, CyPet-SUMO1-YPet FRET cleavage. Q9P0U3. hit rate 0.21% among 360,000. inhibition, % at 10 µM;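 active = inhibition at least 30% at 10 µM, raw YFP signal under a set limit, fluorescence ratio 0.5 to 1.5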
Target sequence (Q9P0U3 419-644 limits assumed): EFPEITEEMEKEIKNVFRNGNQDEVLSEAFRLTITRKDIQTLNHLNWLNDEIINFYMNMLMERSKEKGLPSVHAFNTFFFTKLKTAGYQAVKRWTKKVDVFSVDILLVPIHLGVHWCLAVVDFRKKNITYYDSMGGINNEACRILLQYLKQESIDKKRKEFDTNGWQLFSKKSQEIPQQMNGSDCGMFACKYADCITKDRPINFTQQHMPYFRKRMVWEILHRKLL
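Assay system: hSENP1 catalytic domain, recombinant. Amount: SENP1 enzyme, 20 pM final. Schedule: 50 min reaction, RT, dark. Technique: FRET, CFP and YFP emission. Control set: no-enzyme wells low, DMSO-plus-enzyme wells high control.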
GRIN3A LBD mod – modulates the human NR3A ligand-binding domain | AID 1259313 | hit rate 2.5% among 340,000 | NR3A LBD differential scanning fluorimetry, Tm shift; 0% = protein alone, 100% = glycine-bound protein | Tm shift relative to glycine control, % at 25 µM;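 active = melting temperature shift of at least 10% of the positive control shift, at one fixed dose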
MPTP block – inhibitors of mitochondrial permeability transition pore; isolated mouse mitochondria, Ca2+ swelling absorbance, 30 min; inhibition, % at 10 µM; hit rate 1.4% among 360,000;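 active = inhibition of 50% or more, scaled per plate between neutral and stimulator controls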
SENP1 inh conf – confirmation of human SENP1 SUMO protease inhibitors; hit rate 34% among 520; recombinant SENP1, CyPet-SUMO1-YPet FRET cleavage; shares compounds with SENP1 FRET inh; inhibition, % at 10 µM; in the data active = inhibition mostly above about 35%, no sharp cut-off; inactive = mostly below about 32%
SENP1 kinetic – confirmation of human SENP1 SUMO protease inhibitors, kinetic. shares compounds with SENP1 FRET inh. recombinant SENP1, CyPet-SUMO1-YPet FRET kinetic cleavage. inhibition, % at 10 µM. hit rate 26% among 520; in the data active = inhibition mostly above about 32%, no sharp cut-off; inactive = mostly below about 29%
Hits are given with their value; i = inactive; nt = not tested or not shown.

SMILES	EBI2 antag	SENP1 FRET inh	GRIN3A LBD mod	MPTP block	SENP1 inh conf	SENP1 kinetic
CC1(C)CC(=O)C2=C(C1)Nc1ccccc1S2	i	46	i	i	29	i
C=CCNC(=S)NNC(=O)Cn1c(-c2ccccc2)cc(=O)n2ncnc12	i	i	i	i	nt	nt
O=C(Nc1ccc(NC(=O)c2ccco2)c(Cl)c1)c1ccccc1	i	i	i	i	nt	nt
CN(CC(=O)Nc1cccc(F)c1)C(=O)c1cccc2ccccc12	i	i	i	i	nt	nt
COC(=O)c1ccc(/C=N/Nc2nc(-c3ccc(C)cc3)cs2)cc1	i	i	i	i	nt	nt
COc1cccc(/C=C/C(=O)NNC(=O)CCN2CCN(Cc3ccccc3)CC2)c1	i	i	i	i	nt	nt
N=c1occ(C(=O)c2cc(F)ccc2O)cc1C(=O)NC1CCCCC1	i	30	i	i	i	i
O=C1CCCc2c1cc(C(=O)Nc1ccc(Br)cn1)c(=O)n2-c1ccccc1	i	70	i	i	i	i
CN(C)CCn1c2c(c(SCC(=O)Nc3ccc4c(c3)OCCO4)nc1=O)CCCC2	i	i	i	i	nt	nt
COc1ccc(OC)c(S(=O)(=O)N2CCCC(C(=O)NCc3cccnc3)C2)c1 (centres undefined)	i	i	i	i	nt	nt
Cc1ccc(NC2=C(C(=O)c3ccccc3)N(C)S(=O)(=O)c3ccccc32)cc1	i	33	i	i	35	i
Cc1cccc(-n2c(SCc3cc(=O)n4ccsc4n3)nc3ccccc32)c1	i	31	i	i	40	i
COc1ccc2nc3ccccc3nc2c1NC(=O)c1ccc(Br)cc1	i	92	i	i	105	60
Cc1cccc(-c2ccc3ncnc(NCc4cccnc4)c3c2)c1	i	i	i	i	nt	nt
Cc1ccc(NC(=O)COc2ccccc2C(=O)Nc2ccccc2)cc1Cl	i	i	i	i	nt	nt
CC(C)C(=O)N(Cc1ccccc1)S(=O)(=O)c1ccc2c(c1)oc(=O)n2C	i	43	i	i	i	i
COc1cccc(CNC(=O)C2CSC3(C)CCC(=O)N23)c1 (centres undefined)	i	38	i	i	i	i
CC1(C)O[C@@H]2[C@H](O1)[C@@H](CO)O[C@H]2n1cnc2c(=O)[nH]cnc21	i	i	i	i	nt	nt
COc1ccccc1NC(=O)C/C(N)=N/OCC(=O)Nc1cccc(Cl)c1	i	i	i	i	nt	nt
Nc1nc(N)c2sc3nc(C(F)(F)F)cc(C(F)(F)F)c3c2n1	i	68	32	i	35	i
Cc1ccc(OCC(=O)Nc2ccc(N3CCOCC3)cc2)cc1	i	i	i	i	nt	nt
CCCN(C(=O)COC(=O)c1cc(CC)c(C)s1)c1c(N)n(Cc2ccccc2)c(=O)[nH]c1=O	i	i	i	i	nt	nt
COc1cc(O)c(C=Nc2ccccc2NS(=O)(=O)c2ccc(C)cc2)c(OC)c1	i	51	i	i	74	67
CCN1/C(=C\C=C2\C(=O)N(c3ccccc3)C(=S)N2C)Sc2ccccc21	i	35	i	i	i	i
CCN(CC)C(=O)Cn1cc(C(=O)C(=O)N2CC=C(c3ccccc3)CC2)c2ccccc21	i	65	i	i	63	65
SMILES	EBI2 antag	SENP1 FRET inh	GRIN3A LBD mod	MPTP block	SENP1 inh conf	SENP1 kinetic
Cc1cc(O)c(-c2cc(C(=O)NCc3ccc4c(c3)OCO4)[nH]n2)cc1C	i	i	i	i	nt	nt
NC(N)=NCCCS(=O)(=O)Nc1ccc(Nc2c3ccccc3nc3cc([N+](=O)[O-])ccc23)cc1	i	51	i	i	i	i
COc1cccc(-c2nc(SC)nc3sc(C(=O)NC(C)(C)C)c(N)c23)c1	i	37	i	i	48	37
COc1ccc(OCC(=O)Nc2ccc(N3CCN(C(=O)c4ccco4)CC3)cc2)cc1	i	i	i	i	nt	nt
CC(C(=O)c1ccc(Br)cc1)[n+]1cccc2ccccc21 (centres undefined)	i	52	i	i	i	i
CC(=O)C1=C(C)N=c2s/c(=C/c3ccc4c(c3)OCO4)c(=O)n2C1c1ccc(N(C)C)cc1 (centres undefined)	i	65	i	i	i	i
Cn1c(=O)oc2cc(S(=O)(=O)NCc3ccc(C(=O)O)cc3)ccc21	i	28	i	i	i	i
COc1ccccc1Nc1ccc([N+](=O)[O-])cc1N	i	49	i	i	i	i
